Experiment [1] deals with T1, Melanocortin receptor 4 (Homo sapiens, UniProt P32245). The experiment is described as follows: Effective concentration for cAMP accumulation relative to alpha-MSH at human MC4R. Type of experiment: functional. Put shortly:
(§1)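 cAMP accumulation at human MC4R, measured relative to α-MSH. EC50 is the inflection point of the cAMP dose-response curve. Where no EC50 is given, the value is the accumulation at the highest concentration tested. %Max is the accumulation at 10 µM compound relative to α-MSH. Values are means of at least two separate experiments.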
On the technique in general: cAMP levels reflect the balance of adenylyl cyclase and phosphodiesterase activity.

The target in experiment [2] is T1, Melanocortin receptor 4. Nature of the experiment: Percentage of cAMP accumulation of compound relative to alpha-MSH, at human MC4R. It counts as functional. The procedure, abridged:
as §1

Experiment [3] addresses T1, Melanocortin receptor 4. Nature of the experiment: Concentration required to inhibit binding of [125I]-NDP-alpha-MSH from membranes prepared from CHO cells expressing human melanocortin subtype-4-receptor (MC4R). Type of experiment: cell membranes. The procedure, abridged:
(§2)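 Competition binding using membranes from CHO cells expressing human MC4R, with [125I]-NDP-α-MSH as radioligand. IC50 is the compound concentration that inhibits radioligand binding by 50%. Values are means of at least two separate experiments.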

Experiment [4] addresses T1, Melanocortin receptor 4. The experiment is described as follows: Percentage of cAMP accumulation at 10 uM of compound relative to alpha-MSH, at human MC4R. Type of experiment: functional. The procedure, abridged: as §1
For experiment [5], the target named is T1, Melanocortin receptor 4. Nature of the experiment: Concentration required to inhibit binding of [125I]NDP-alpha-MSH from membranes prepared from CHO cells expressing human MC4R. It counts as cell membranes. Put shortly:
as §2

For experiment [6], the target named is Melanocortin receptor 3 (Homo sapiens, UniProt P41968). The experiment is described as follows: Concentration required to inhibit binding of [125I]NDP-alpha-MSH from membranes prepared from CHO cells expressing human melanocortin subtype-3-receptor (MC3R). Type of experiment: cell membranes.
Sequence of Melanocortin receptor 3 (P41968 whole entry): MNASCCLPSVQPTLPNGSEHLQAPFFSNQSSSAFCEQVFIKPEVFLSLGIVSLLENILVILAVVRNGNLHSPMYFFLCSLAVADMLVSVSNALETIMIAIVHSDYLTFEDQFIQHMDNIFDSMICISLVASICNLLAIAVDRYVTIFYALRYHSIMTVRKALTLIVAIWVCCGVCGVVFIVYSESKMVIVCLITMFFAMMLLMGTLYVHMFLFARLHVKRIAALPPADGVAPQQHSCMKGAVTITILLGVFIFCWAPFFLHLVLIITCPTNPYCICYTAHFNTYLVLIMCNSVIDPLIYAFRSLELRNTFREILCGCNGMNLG
Experiment [7] concerns the target Melanocortin receptor 5 (Homo sapiens, UniProt P33032). Nature of the experiment: Concentration required to inhibit binding of [125I]NDP-alpha-MSH from membranes prepared from CHO cells expressing human melanocortin subtype-5-receptor (MC5R). It counts as cell membranes.

The structures appear in SMILES notation.

T1 sequence (P32245 whole entry): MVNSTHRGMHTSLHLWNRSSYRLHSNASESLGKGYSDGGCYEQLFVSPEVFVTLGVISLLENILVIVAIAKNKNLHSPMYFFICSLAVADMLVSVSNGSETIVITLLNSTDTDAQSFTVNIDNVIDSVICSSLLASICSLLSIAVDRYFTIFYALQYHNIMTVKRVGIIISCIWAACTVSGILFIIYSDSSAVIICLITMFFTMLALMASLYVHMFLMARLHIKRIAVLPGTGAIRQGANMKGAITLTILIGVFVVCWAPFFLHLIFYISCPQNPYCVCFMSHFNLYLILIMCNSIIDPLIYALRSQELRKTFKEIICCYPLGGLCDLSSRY
Sequence of Melanocortin receptor 5 (P33032 whole entry): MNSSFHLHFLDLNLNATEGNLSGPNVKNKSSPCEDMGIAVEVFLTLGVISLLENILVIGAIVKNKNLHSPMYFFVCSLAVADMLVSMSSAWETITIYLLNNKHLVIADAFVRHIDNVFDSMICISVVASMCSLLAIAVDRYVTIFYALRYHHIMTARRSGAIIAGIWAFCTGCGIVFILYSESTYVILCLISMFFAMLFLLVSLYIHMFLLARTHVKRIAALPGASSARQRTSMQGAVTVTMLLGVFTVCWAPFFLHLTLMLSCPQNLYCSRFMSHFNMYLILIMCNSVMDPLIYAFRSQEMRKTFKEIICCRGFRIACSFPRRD

By EC50 is commonly meant the concentration needed to bring the measured effect to its halfway point. Higher therefore signals lower potency in that assay. The IC50 is the concentration that gives 50% inhibition. A lower IC50 goes with higher potency. In turn, `COc1ccc(-n2nc(Sc3ccc(Cl)cc3)cc(CCCNC(=O)[C@H]3CNCC[C@@H]3c3ccccc3)c2=O)cc1` had an EC50 in experiment [1] of 0.5 µM. The same molecule came in with a Max in experiment [2] of 20%. This molecule showed an IC50 in experiment [3] of 1.97 µM.

In experiment [2], `O=C(N[C@H](Cc1ccc(Cl)cc1)C(=O)N1CCC(Cn2cncn2)(C2CCCCC2)CC1)[C@H]1CCc2ccccc2N1` showed a Max of 97%. This molecule had an IC50 in experiment [3] of 0.0012 µM.

`COc1ccc(-n2nc(Sc3ccc(Cl)cc3)cc(CC[C@@H](C)NC(=O)[C@H]3CNCC[C@H]3c3ccccc3)c2=O)cc1` showed an EC50 in experiment [1] of 4.05 µM. Further, in experiment [4], the Max turned out to be 54%. This molecule also returned an IC50 in experiment [3] of 2.24 µM.

Molecule `COc1ccc(-n2nc(Sc3ccc(Cl)cc3)cc(C(C)CCNC(=O)[C@H]3CNCC[C@@H]3c3ccccc3)c2=O)cc1` (stereo partly drawn) yielded an EC50 in experiment [1] of over 5 µM. The molecule further displayed a Max in experiment [2] of 31%. Moreover, in experiment [3], the IC50 was determined as 3.93 µM.

Consider `COc1ccc(-n2nc(Sc3ccc(Cl)cc3)cc(CC[C@@H](C)NC(=O)[C@H]3CNC[C@@H]3c3ccccc3)c2=O)cc1` [listing 1 of 3 here], for which the Max in experiment [2] was determined as 97%; in experiment [4], 103%.

`COc1ccc(-n2nc(Sc3ccc(Cl)cc3)cc(CC[C@H](C)NC(=O)[C@@H]3CNCC[C@@H]3c3ccccc3)c2=O)cc1` came in with a Max in experiment [4] of 12%.

For the molecule `COc1ccc(-n2nc(Sc3ccc(Cl)cc3)cc(CCCNC(=O)[C@H]3CNC[C@@H]3c3ccccc3)c2=O)cc1`, the EC50 in experiment [1] amounted to 0.82 µM. This molecule also returned a Max in experiment [2] of 22%. Also, the IC50 in experiment [3] turned out to be 1.24 µM.

`COc1ccc(-n2nc(Sc3ccc(Cl)cc3)cc(CC[C@H](C)NC(=O)[C@H]3CNCC[C@@H]3c3ccccc3)c2=O)cc1` returned an EC50 in experiment [1] of 1.73 µM. The Max in experiment [4] came to 65%. In experiment [3], this molecule registered an IC50 of 1.2 µM.

Consider `COc1ccc(-n2nc(Sc3ccc(Cl)cc3)cc(CC[C@@H](C)NC(=O)[C@@H]3CNCC[C@@H]3c3ccccc3)c2=O)cc1`, for which, in experiment [1], the EC50 is over 5 µM. In experiment [4], this molecule came in with a Max of 38%.

Take `COc1ccc(-n2nc(Sc3ccc(Cl)cc3)cc(CC[C@H](C)NC(=O)[C@H]3CNC[C@@H]3c3ccccc3)c2=O)cc1`: the EC50 in experiment [1] was found to be 5.8 µM. Also, the Max in experiment [2] is 67%. The IC50 in experiment [3] was 0.975 µM.

The molecule `COc1ccc(-n2nc(Sc3ccc(Cl)cc3)cc(CCCNC(=O)[C@H]3CCNC[C@@H]3c3ccccc3)c2=O)cc1` displayed an EC50 in experiment [1] of over 5 µM. Also, the Max in experiment [2] was found to be 28%. Further, the IC50 in experiment [3] was determined as 2.75 µM.

For `COc1ccc(-n2nc(Sc3ccc(Cl)cc3)cc(CC[C@H](C)NC(=O)[C@H]3CNCC[C@H]3c3ccccc3)c2=O)cc1`, in experiment [4], the Max came out at 13%. This molecule also came in with an IC50 in experiment [3] of 9.02 µM.

The molecule `COc1ccc(-n2nc(Sc3ccc(Cl)cc3)cc(CCC(=O)NCCOc3ccccc3)c2=O)cc1` showed an IC50 in experiment [5] of 5.6 µM. Also, the Max in experiment [4] was 15%.

In the case of `COc1ccc(-n2nc(Sc3ccc(Cl)cc3)cc(CC[C@@H](C)NC(=O)[C@H]3CNC[C@@H]3c3ccccc3)c2=O)cc1` [listing 2 of 3 here], in experiment [1], the EC50 was determined as 0.25 µM. Besides, the IC50 in experiment [3] amounted to 0.38 µM.

With `COc1ccc(-n2nc(Sc3ccc(Cl)cc3)cc(CCC(=O)NC3CCCCNC3=O)c2=O)cc1` (stereo not drawn), the IC50 in experiment [5] amounted to 0.00227 µM. In experiment [4], this molecule displayed a Max of 0%.

As to `COc1ccc(-n2nc(Sc3ccc(Cl)cc3)cc(CC[C@@H](C)NC(=O)[C@H]3CNC[C@@H]3c3ccccc3)c2=O)cc1` [listing 3 of 3 here], in experiment [1], the EC50 is 0.405 µM. In experiment [3], this molecule yielded an IC50 of 0.19 µM.

On to `COc1ccc(-n2nc(Sc3ccc(Cl)cc3)cc(CC[C@@H](C)NC(=O)[C@H]3CNCC[C@@H]3c3ccccc3)c2=O)cc1`, for which the IC50 in experiment [6] was found to be 2.17 µM; in experiment [7], 1.41 µM; in experiment [3], 0.033 µM. In experiment [1], this molecule showed an EC50 of 0.177 µM. In addition, in experiment [4], the Max is 77%.

Molecule `COc1ccc(-n2nc(Sc3ccc(Cl)cc3)cc(CCC(C)NC(=O)[C@H]3CCNC[C@@H]3c3ccccc3)c2=O)cc1` (stereo partly drawn) yielded an EC50 in experiment [1] of 0.26 µM. For the same molecule, the Max in experiment [2] was found to be 79%. In experiment [3], this molecule showed an IC50 of 0.339 µM.

For `COc1ccc(-n2nc(Sc3ccc(Cl)cc3)cc(CCC(=O)N[C@@H]3CCc4ccccc4NC3=O)c2=O)cc1`, the EC50 in experiment [1] turned out to be 3.06 µM. The Max in experiment [2] is 34%. Further, the IC50 in experiment [3] worked out at 0.144 µM.

For the molecule `COc1ccc(-n2nc(Sc3ccc(Cl)cc3)cc(CC[C@@H](C)NC(=O)[C@@H]3CNCC[C@H]3c3ccccc3)c2=O)cc1`, the EC50 in experiment [1] is over 5 µM. Also, the Max in experiment [4] was 32%. This molecule yielded an IC50 in experiment [3] of 2.06 µM.

Turning to `COc1ccc(-n2nc(Sc3ccc(Cl)cc3)cc(CC(C)CNC(=O)[C@H]3CNCC[C@@H]3c3ccccc3)c2=O)cc1` (stereo partly drawn), the EC50 in experiment [1] was over 5 µM. The molecule also returned a Max in experiment [2] of 35%. The molecule also gave an IC50 in experiment [3] of 2.17 µM.

`COc1ccc(-n2nc(Sc3ccc(Cl)cc3)cc(CC[C@@H](C)NC(=O)[C@H]3CCNC[C@@H]3c3ccccc3)c2=O)cc1` registered an EC50 in experiment [1] of 0.237 µM. In addition, the Max in experiment [4] amounted to 85%. Further, the IC50 in experiment [3] worked out at 0.13 µM.

In turn, `COc1ccc(-n2nc(Sc3ccc(Cl)cc3)cc(CC[C@H](C)NC(=O)[C@@H]3CNCC[C@H]3c3ccccc3)c2=O)cc1` yielded a Max in experiment [4] of 5%. The molecule also showed an IC50 in experiment [3] of 2.99 µM.

Take `COc1ccc(-n2nc(Sc3ccc(Cl)cc3)cc(CCC(C)NC(=O)[C@H]3CNCC[C@@H]3c3ccccc3)c2=O)cc1` (stereo partly drawn): the response in experiment [1] was half-maximal at 0.227 µM (EC50). Further, in experiment [2], the Max stood at 82%. Also, in experiment [3], the IC50 was determined as 0.041 µM.

The values above are taken from ChEMBL document CHEMBL1136492, “Design and syntheses of melanocortin subtype-4 receptor agonists: evolution of the pyridazinone archetype” (Bioorg Med Chem Lett, 2003).
